Tested on: MS2 coat protein
Assay: apparent Kd, MS2 coat protein; higher = weaker binding; RNA-MaP array; FMN 200 µM where present
How it was run: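 Binding was read on Illumina sequencing-chip clusters where stalled E. coli RNA polymerase had transcribed each design. A titration of SNAP-549-labelled MS2 coat protein began at 0.7 or 1.5 nM and doubled to 3 µM, once without ligand and once with constant ligand, in 100 mM Tris-HCl pH 7.5, 80 mM KCl, 4 mM MgCl2, BSA, DTT, yeast tRNA and Tween-20. The apparent Kd is the median of filtered per-cluster binding-curve fits, based on green signal normalised to red-channel RNA signal and control-cluster median Fmax.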

[1] = designed as: OFF switch for flavin mononucleotide, no ligand
[2] = ligand present: flavin mononucleotide, designed as: OFF switch for flavin mononucleotide
[3] = designed as: ON switch for flavin mononucleotide, no ligand
[4] = ligand present: flavin mononucleotide, designed as: ON switch for flavin mononucleotide

GCUGCGUAUGCAGGAUAUACAUGAGGAUCACCCAUGUAACUCGAACUCUAAGCGGGUGCGCGCAUGUAGAAGGGCAGGCGAGCC
apparent Kd [1]: 35.5 nM | apparent Kd [2]: 51.2 nM

GCUGGACGAGGAUAUACAUAACGUGCUUCGGCACGAGAUCUACAUGAGGAUCACCCAUGUAGAAGGUGUCCAGC
apparent Kd [1]: 13.7 nM | apparent Kd [2]: 16.2 nM

GCUGGACGAGGAUAUAUAUGACGUGCUUCGGCACGAAGGUCACAUGAGGAUCACCCAUGUAGAAGGUGUCCAGC
apparent Kd [1]: 30.7 nM | apparent Kd [2]: 106 nM

GCUGGACGUCGAGGAUAUGGGUGUGCGAGUCUUGGCACUGGACAUGAGGAUCACCCAUGUCGCUUCCAGAAGGCGACGUCCCUA
apparent Kd [3]: 35.1 nM | apparent Kd [4]: 6.55 nM

GCUGGGUAGGCAGGAUAUCCUCGCGCAAACACAUGAGGAUCACCCAUGUACACAAAACGUGAUAUGGAGAAGGGCCGACCCACA
apparent Kd [3]: 22.4 nM | apparent Kd [4]: 5.72 nM

GCUGGUCGAGGAUAUGCAAUCGUGCUUCGGCACGUAAGGUCACAUGAGGAUCACCCAUGUAGAAGGUGACCAGC
apparent Kd [1]: 17.1 nM | apparent Kd [2]: 23.3 nM

GCUGUCGCGUGAGGAUAUGGUCAGCUUUGCUGACCAGAAGGCAUGUCAAUAGACAUGAGGAUCACCCAUGUGGUUAGGGCGGCU
apparent Kd [3]: 1070 nM | apparent Kd [4]: 136 nM

GCUUAAGUAGGAUAUACUUGGGCUCGGCUGAUGUGCCUAAAACAUGAGGAUCACCCAUGUAGAAGGACUAAAGC
apparent Kd [1]: 13.9 nM | apparent Kd [2]: 12.1 nM

GCUUCCGCAUGAGGAUAUUGUUAAGGGACGGGACCUCAUGACCCACAUGAGGAUCACCCAUGUGGCGAGAAGGCGUGUAGAGCG
apparent Kd [1]: 10.1 nM | apparent Kd [2]: 32.7 nM

GCUUCGGCUGUGAGGAUAUCGGGCCCGAAAGGGCCCGAGAAGGCACAUGAGGAUCACCCAUGUAAGGUUGAAGU
apparent Kd [1]: 18.8 nM | apparent Kd [2]: 15.4 nM

GCUUGUGAAGGAUAUACUGGCGGCGUGCGCUCGAAGCACGCACAUGAGGAUCACCCAUGUAGAAGGUCAGGCGU
apparent Kd [1]: 16.3 nM | apparent Kd [2]: 13.8 nM

GCUUGUGAAGGAUAUACUGGCGGCGUGCGCUCGGCGCGCGCACAUGAGGAUCACCCAUGUAGAAGGUCAGGCGU
apparent Kd [1]: 13.8 nM | apparent Kd [2]: 12.5 nM

GGAAAUCAUGUAGGAUAUGCAUGGCGAAGCUACGCAGAAGGACAUGAGGAUCACCCAUGUUCUGGCUACCGGAUACGGUGGCAA
apparent Kd [1]: 20.7 nM | apparent Kd [2]: 94.3 nM

GGAAAUUAGCAAGGAUAUCGGCUCACUAUUACUUUAUGCCCUAGGACAUGAGGAUCACCCAUGUACGAGAAGGUGCUAACUACA
apparent Kd [1]: 28.5 nM | apparent Kd [2]: 31.1 nM

GGAAGACAAAGUCUUCCAUAACGAACAUGAGGAUCACCCAUGUAGGAUAUGCUUCUCAAAGAGAAGCAGAAGGACAUGUGUCUU
apparent Kd [1]: 29.7 nM | apparent Kd [2]: 137 nM

GGAAUGUCGGGAGGAUAUCCAAAUGUAUACAUAGGAGAAGGCCCGCACAUGAGGAUCACCCAUGUAAUAACGCGUGGCAUCUAC
apparent Kd [1]: 81.3 nM | apparent Kd [2]: 169 nM

GGACAGUGUCGUUAUCCGUAGCGAACAUGAGGAUCACCCAUGUAGGAUAUGUUAUUAAACUAAUAACAGAAGGACGUUGGUCUC
apparent Kd [1]: 24.8 nM | apparent Kd [2]: 125 nM

GGACAUUUACAGAAGGGCAAGUUGGAUCGCGGAUAACGCGAUCCGACUUGCAGGAUAUGUUGAACAUGAGGAUCACCCAUGUCU
apparent Kd [3]: 7.99 nM | apparent Kd [4]: 8.52 nM

GGACCGCGCAGAAUUGGCGGCCGGCAGGAUAUGACAUGAGGAUCACCCAUGUGAACUCCAUUGGGUCAGAAGGGCCACGACACA
apparent Kd [1]: 21.1 nM | apparent Kd [2]: 66.8 nM

GGACGACCCAUUAACAUGAGGAUCACCCAUGUCAAAAGACAUGAGGAUAUGGUACCUAAUUGGUACCAGAAGGCAUGGUCGUCC
apparent Kd [3]: 1470 nM | apparent Kd [4]: 107 nM

GGACGUCACAUUAACAUGAGGAUCACCCAUGUCAAAAGACAUGAGGAUAUGGAUAAUAAUAUAAACCAGAAGGCAUGGACGUCC
apparent Kd [3]: 526 nM | apparent Kd [4]: 29.2 nM

GGACGUCACAUUAACAUGAGGAUCACCCAUGUCAAAAGACAUGAGGAUAUGGAUGCGAAACGCAUCCAGAAGGCAUGGACGUCC
apparent Kd [3]: 629 nM | apparent Kd [4]: 41.1 nM

GGACGUCACAUUAACAUGAGGAUCACCCAUGUCAAAGGACAUGAGGAUAUGGAUCCUAAUUGGAUCCAGAAGGCAUGGACGUCC
apparent Kd [3]: 398 nM | apparent Kd [4]: 34.3 nM

GGACGUCUCAUUAACAUGAGGAUCACCCAUGUCGAUAGACAUGAGGAUAUGGAUCCUAAUUGGAUCCAGAAGGCAUGGACGUCC
apparent Kd [3]: 1040 nM | apparent Kd [4]: 67.6 nM

GGAGAACACAUUAACAUGAGGAUCACCCAUGUCAAAAGACAUGAGGAUAUGGAUCCGAAAAGGAUCCAGAAGGCAUGGUGCUCC
apparent Kd [3]: 511 nM | apparent Kd [4]: 26.5 nM

GGAGACCUCACAGGAUAUGCUGGACUUUGUCCAGCAGAAGGGUGAAAACAUGAGGAUCACCCAUGUAUGGUCUCCAAAUUUAAG
apparent Kd [3]: 190 nM | apparent Kd [4]: 15.3 nM

GGAGCACAUAAAUACAUGAGGAUCACCCAUGUCAAAAGACAUGAGGAUAUGGAUCGGAAAACGAUCUAGAAGGCAUGGUGCUCC
apparent Kd [3]: 533 nM | apparent Kd [4]: 20.9 nM
